The record followed here is ChEMBL document CHEMBL1146462, “New communesin derivatives from the fungus Penicillium sp. derived from the Mediterranean sponge Axinella verrucosa” (J Nat Prod, 2004).

One may read the LC50 as the concentration lethal to half of the exposed cells or organisms. Higher therefore signals a less lethal substance.

Converted amounts (≈) assume the structure as drawn. The source made the active and inactive calls. The rule behind the calls is not given here. A value given as a limit tells only on which side of the number the result lay.

The test system of one data set is U-937. As to the kind of experiment: Antiproliferative activity against human U937 cells after 48 hrs by MTT assay. The class given is functional. Conditions: U-937, 48 h, read-out: ED50 (the source's name). An outline of the steps:
(§1)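 Human leukemia cell lines were tested for antiproliferative activity by MTT assay and by radioactive thymidine incorporation. Results are given as ED₅₀ in μg/mL.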
Background: Tetrazolium assays rely on reduction of a dye to a coloured formazan, in cell work by metabolically active cells.

Another data set concerns THP-1. Nature of the data set: Antiproliferative activity against human THP1 cells after 48 hrs by MTT assay. It counts as functional. Conditions: THP-1, 48 h, read-out: ED50 (the source's name). An outline of the steps: as §1
Data set [1] in a line: Antiproliferative activity against human NAMALWA cells after 48 hrs by MTT assay. The following applies: NAMALVA, read-out: ED50 (the source's name). It counts as functional. In short, it runs like this: as §1
A further data set concerns MOLT-3. As to the kind of experiment: Antiproliferative activity against human MOLT3 cells after 48 hrs by MTT assay. The class given is functional. The following applies: MOLT-3, 48 h, read-out: ED50 (the source's name). In short, it runs like this: as §1
A further data set concerns L-428. Nature of the data set: Antiproliferative activity against human L428 cells after 48 hrs by MTT assay. It counts as functional. In short, it runs like this: as §1
The nature of data set [2]: Antiproliferative activity against human SUP-B15 cells after 48 hrs by MTT assay. The class given is functional. The following applies: SUP-B15, 48 h, read-out: ED50 (the source's name). An outline of the steps: as §1
Data set [3] is described as follows: Toxicity in Artemia salina. The class given is organism-based. Conditions: in vivo.

For `C/C=C/C=C/C(=O)N1CC[C@@]23c4ccccc4N[C@@H]4Nc5cccc6c5[C@@]42CCN([C@@H]13)[C@@H]6[C@H]1OC1(C)C` [COMMUNESIN C], the EC50 stood at 11.3 µg/mL (≈ 22.8 µM) with U-937; 13.1 µg/mL (≈ 26.5 µM) in the data set with THP-1; 8.2 µg/mL (≈ 16.6 µM) in data set [1]; 8.6 µg/mL (≈ 17.4 µM) in the data set on MOLT-3; 10.8 µg/mL (≈ 21.8 µM) in data set [2]. Besides, the outcome in the data set with L-428 was inactive. The same molecule returned an LC50 in data set [3] of 1.96 µg/mL (≈ 3.96 µM).

Take `C/C=C/C=C/C(=O)N1CC[C@@]23c4ccccc4N[C@@H]4N(C=O)c5cccc6c5[C@@]42CCN([C@@H]13)[C@@H]6[C@H]1OC1(C)C` [COMMUNESIN D]: the EC50 came out at 13.1 µg/mL (≈ 25.1 µM) in the data set with U-937; 16.2 µg/mL (≈ 31 µM) in the data set on THP-1; 14.6 µg/mL (≈ 27.9 µM) in data set [1]; 9.9 µg/mL (≈ 18.9 µM) with MOLT-3; 9 µg/mL (≈ 17.2 µM) in data set [2]. In addition, the outcome in the data set on L-428 was inactive. In data set [3], this molecule came in with a 50% lethal concentration (LC50) of 0.57 µg/mL (≈ 1.09 µM).

As to `C/C=C/C=C/C(=O)N1CC[C@@]23c4ccccc4N[C@@H]4N(C)c5cccc6c5[C@@]42CCN([C@@H]13)[C@@H]6[C@H]1OC1(C)C` [COMMUNESIN B], the EC50 with U-937 was 10.4 µg/mL (≈ 20.4 µM); in the data set on THP-1, 11.4 µg/mL (≈ 22.4 µM); in data set [1], 9.9 µg/mL (≈ 19.5 µM); with MOLT-3 it was 8.1 µg/mL (≈ 15.9 µM); with L-428 (L-428, 48 h, read-out: ED50 (the source's name)), greater than 20 µg/mL; in data set [2], 7.2 µg/mL (≈ 14.2 µM). In data set [3], this molecule yielded a median lethal concentration (LC50) of 0.3 µg/mL (≈ 0.59 µM).
